Published values of several laboratories.
Target: Mitogen-activated protein kinase 4 (MAPK4, Homo sapiens, UniProt P31152)

| Compound | test | setting | remaining binding |
| --- | --- | --- | --- |
| CC1CCCN1c1nccc(-c2cnn3ncccc23)n1 (stereo not drawn) | binding | 1 µM | 100% |
| O=C(NCCCN1CCOCC1)c1ccc(Nc2nccc(-c3cc4ccccc4s3)n2)cc1 | binding, competition with immobilised ligand | 1 µM | 88% |
| C=CC(=O)N1CCC(C(=O)NCC(=O)N2CCN(c3nc(-c4cnc(N)nc4C(F)F)nc(N4CCOCC4)n3)CC2)CC1 | binding, competition with immobilised ligand | 1 µM | 97% |
| CCCOc1ccc([C@H]2[C@H](C(=O)O)[C@@H](c3ccc4c(c3)OCO4)CN2CC(=O)Nc2c(CC)cccc2CC)cc1 | cell-free assay, competition with immobilised ligand | 1 µM | 93% |
| CCN1CCN(Cc2ccc(C(=O)Nc3ccc(C)c(Oc4ccc5c(c4)CC(=O)N5)c3)cc2C(F)(F)F)CC1 | binding, competition with immobilised ligand | 1 µM | 100% |
| CNC(=O)[C@@H]1CC[C@@H](n2c(-c3ccc4cnccc4c3)nc3ccc(C(=O)NCc4cccc(C(N)=O)c4)cc32)C1 | binding, competition with immobilised ligand | 1 µM | 100% |
| O=C(Nc1cnc(Oc2ccc(F)cc2)nc1)N1CCc2ncccc2[C@@H]1c1ccc(F)cc1 | cell-free assay, competition with immobilised ligand | 1 µM | 95% |
| N[C@H]1CCN(c2nccc(-c3cnn4ncccc34)n2)C1 | binding | 1 µM | 100% |
| O=C1NC(c2ccccn2)Sc2ccccc21 (stereo not drawn) | cell-free assay, competition with immobilised ligand | 1 µM | 86% |
| O=C(c1ccc(Nc2nccc(-c3cc4ccccc4s3)n2)cc1)N1CCC(N2CCCC2)CC1 | binding, competition with immobilised ligand | 1 µM | 74% |
| C[C@@H]1CCN(c2nccc(-c3cnn4ncccc34)n2)C1 | binding | 1 µM | 100% |
| COc1cnc(Nc2cccc(S(N)(=O)=O)c2)nc1N1CCN(c2ccccc2)C(=O)C1 | binding, competition with immobilised ligand | 1 µM | 99% |
| C[C@@H](c1ccc(-n2cnc3c(N)ncnc32)cc1)N1CCc2nn(C)c(Cc3ccccc3)c2C1=O | binding, competition with immobilised ligand | 0.1 µM | 87% |
| CO[C@H]1CC[C@H](CNc2ccc(S(=O)(=O)NC(=O)c3ccc(N4CCN(CC5=C(c6ccc(Cl)cc6)CC(C)(C)CC5)CC4)cc3Oc3cnc4[nH]ccc4c3)cc2[N+](=O)[O-])CC1 | cell-free assay, competition with immobilised ligand | 1 µM | 100% |
| CN(C)c1nccc(-c2cnc3ncccn23)n1 | binding | 1 µM | 98% |
| O=C(Nc1c[nH]nc1C(=O)NC1CCNCC1)c1cc(F)cc(F)c1 | binding, competition with immobilised ligand | 1 µM | 100% |
| CC(=O)c1c(NS(C)(=O)=O)c2cc(-c3ccc(Cl)cc3)c(-c3ccc(Cl)cc3Cl)nc2n(C)c1=O | cell-free assay, competition with immobilised ligand | 1 µM | 100% |
| CN(C)c1ncc(F)c(-c2cnn3ncccc23)n1 | binding | 1 µM | 100% |
| O=C(c1ccc(Nc2ncc(Cl)c(-c3cc4ccccc4s3)n2)cc1)N1CCC(N2CCCC2)CC1 | binding, competition with immobilised ligand | 1 µM | 20% |
| CCOCCn1cc(C(=O)Nc2ccc(-n3nc(-c4cccnc4)cc3C(F)(F)F)cn2)ccc1=O | cell-free assay, competition with immobilised ligand | 1 µM | 100% |
| Cc1cnn2ncc(-c3ccnc(N(C)C)n3)c2c1 | binding | 1 µM | 94% |
